Measured values gathered from unrelated publications.
Protocols differ between the studies behind these lines.
Sample: Caco-2

The Papp of `O=C1CCC(N2Cc3c(ccc4c3OCC43CCN(Cc4ccccc4)CC3)C2=O)C(=O)N1` (centres unmarked) is reported as 19 ×10⁻⁶ cm/s (10 µM, 2 h).
`CC(C)NCC(O)COc1cccc2ccccc12` (centres unmarked) has a Papp B→A of 19.5 ×10⁻⁶ cm/s (10 µM, 2 h, pH 7.4).
`CC(=O)c1c(C)c2cnc(Nc3ccc(C4CCN(CCS(C)(=O)=O)CC4)cn3)nc2n(C2CCCC2)c1=O` gave a Papp A→B of 15.4 ×10⁻⁶ cm/s (10 µM).
The Papp A→B of `C[C@H]1O[C@@H](O[C@H]2[C@@H](O)C[C@H](O[C@H]3[C@@H](O)C[C@H](O[C@H]4CC[C@@]5(C)[C@H](CC[C@@H]6[C@@H]5C[C@@H](O)[C@]5(C)[C@@H](C7=CC(=O)OC7)CC[C@]65O)C4)O[C@@H]3C)O[C@@H]2C)C[C@H](O)[C@@H]1O` is reported as 1.4 ×10⁻⁶ cm/s (pH 7.4).
With `CC(c1cncnc1)n1c(=S)[nH]c2ccc(Cl)cc2c1=O` (centres unmarked) the Papp A→B was 45.7 ×10⁻⁶ cm/s (10 µM, 90 min, pH 7.4).
The Papp B→A of `CC(C)NCC(O)COc1cccc2ccccc12` (centres unmarked) is reported as 4.2 ×10⁻⁶ cm/s (pH 7.4).
For `C/C=C1/CN2CC[C@@]34c5cc(O)ccc5N(C)[C@]35OC[C@@]4(C(=O)OC)[C@H]1C[C@H]25`, the Papp A→B was 28.2 ×10⁻⁶ cm/s (10 µM, 2 h, pH 7.4).
For `O=c1c2cc(Cl)c(CO)cc2[nH]c(=S)n1Cc1cncnc1`, the Papp B→A was 27 ×10⁻⁶ cm/s (10 µM, 90 min, pH 7.4).
